# Data: ChEMBL document CHEMBL1122328, “Hypolipidemic activity of phthalimide derivatives. 2. N-phenylphthalimide and derivatives” (1983)
# Assays:
# Format in all cases: functional
# Mus musculus [1] = test: Effect on mg of lipid from CF1 male mice after 16 days at a dose of 10 (mg/kg/day)
# Summary of the method: (§1)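 CF1 male mice dosed ip for 16 days at 10–60 (mg/kg)/day; liver taken and 10% homogenate made in 0.25 M sucrose + 0.001 M EDTA; aliquot extracted by Folch and Bligh–Dyer methods, mg lipid weighed, cholesterol measured by Liebermann–Burchard method; n = 6; % of 1% CMC control.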
# Rattus norvegicus [2] = test: Effect on low density neutral lipids Holtzman rats after 14 days administration
# Summary of the method: (§2)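 Holtzman male rats (~400 g) given drug at 20 (mg/kg)/day for 14 days; on day 14 blood taken from the abdominal aorta and serum separated by centrifugation at 3500 rpm; lipid and protein content of the lipoprotein fractions measured.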
# Mus musculus [3] = species: Mus musculus; test: In vitro effect on CF1 male mouse on Citrate lyase
# Summary of the method: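 In vitro test on 10% CF₁ male mouse liver homogenate (0.25 M sucrose, 0.001 M EDTA) with 2.5 μmol test drug. Assays: acetyl-CoA synthetase and citrate lyase as hydroxamate at 540 nm, 30 min, 37 °C; citrate exchange from [¹⁴C]citrate-loaded mitochondria after 10 min with drug; side-chain oxidation by ¹⁴CO₂ from [26-¹⁴C]cholesterol, 18 h, 37 °C; acetyl-CoA carboxylase by [¹⁴C]bicarbonate fixation after 30 min polymerization then 30 min at 37 °C.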
# Rattus norvegicus [4] = test: Effect on Serum triglceride levels on Holtzman rats at a dose of 30 (mg/kg)/day after 14 days
# Summary of the method: (§3)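 Holtzman male rats (~200 g) dosed orally by intubation needle daily for 16 days, drug suspended in 1% carboxymethylcellulose; n = 6; vehicle control. Tail-vein serum cholesterol on days 9 and 16 by modified Liebermann–Burchard reaction; day-14 serum triglyceride by commercial kit; % control.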
# Mus musculus [5] = test: In vitro effect on CF1 male mouse on Fatty acid synthetase after 16 days at a dose of 10 (mg/kg)/day
# Summary of the method: (§4)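 In vivo enzyme study. CF₁ male mice were dosed ip for 16 days in 1% CMC, and liver was homogenised to 10% in 0.25 M sucrose with 0.001 M EDTA. Enzymes assayed: acetyl-CoA synthetase as hydroxamate at 540 nm after 30 min at 37 °C; HMG CoA reductase with [1-¹⁴C]acetate in 9000g supernatant for 60 min at 37 °C; fatty acid synthetase with [2-¹⁴C]malonyl-CoA; acyltransferase with [³H]glycerol 3-phosphate and microsomes for 10 min; phosphatidate phosphohydrolase as released phosphate at 820 nm after 30 min. N = 6; reported as % control.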
# Mus musculus [6] = test: In vitro effect on CF1 male mouse onAc-CoA carboxylase after 16 days at a dose of 20 (mg/kg)/day; details: in the assay text read “In vivo” for “In vitro”
# Summary of the method: (§5)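 Mice (CF1 males) given agent ip daily for 16 days in 1% carboxymethylcellulose; liver 10% homogenate in 0.25 M sucrose + 0.001 M EDTA. Acetyl-CoA carboxylase first polymerized 30 min at 37 °C, then incubated 30 min at 37 °C with sodium [14C]bicarbonate (41.0 mCi/mmol); incorporated label counted. Activity as % of vehicle control; N = 6.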
# Mus musculus [7] = test: In vitro effect on CF1 male mouse on Lipid content after 16 days at a dose of 60 (mg/kg)/day
# Rattus norvegicus [8] = test: Effect on low density cholesterol Holtzman rats after 14 days administration; summary of the method: as §2
# Rattus norvegicus [9] = test: Effect on high density Phospholipids Holtzman rats after 14 days administration; summary of the method: as §2
# Rattus norvegicus [10] = test: Effect on Chylomicrons of neutral lipids Holtzman rats after 14 days administration; summary of the method: as §2
# Rattus norvegicus [11] = test: Effect on Chylomicrons of Phospholipids Holtzman rats after 14 days administration; summary of the method: as §2
# Mus musculus [12] = test: In vitro effect on CF1 male mouse onAc-CoA carboxylase after 16 days at a dose of 40 (mg/kg)/day; details: in the assay text read “In vivo” for “In vitro”; summary of the method: as §5
# Mus musculus [13] = test: In vitro effect on CF1 male mouse on Ac-CoA synthetase after 16 days at a dose of 20 (mg/kg)/day; summary of the method: as §4
# Mus musculus [14] = test: In vitro effect on CF1 male mouse on phosphatidate phosphohydrolase after 16 days at a dose of 10 (mg/kg)/day; summary of the method: as §4
# Mus musculus [15] = test: Effect on Serum triglceride levels on CF1 male mice at a dose of 12.5 (mg/kg)/day after 14 days
# Summary of the method: (§6)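 CF1 male mice (~25 g), drug suspended in 1% carboxymethylcellulose in water, given ip daily for 16 days; n = 6; vehicle control. Tail-vein blood on days 9 and 16, serum cholesterol by modified Liebermann–Burchard reaction; day-14 serum triglyceride by commercial kit; expressed as % control.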
# Mus musculus [16] = test: Effect on Serum triglceride levels on CF1 male mice at a dose of 50 (mg/kg)/day after 14 days; summary of the method: as §6
# Rattus norvegicus [17] = test: Effect on very low density Phospholipids Holtzman rats after 14 days administration
# Summary of the method: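 Holtzman male rats (~400 g) received drug at 20 (mg/kg)/day for 14 days. On day 14, blood was collected from the abdominal aorta and serum was separated by centrifugation at 3500 rpm. Lipid content of the lipoprotein fractions was then determined.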
# Mus musculus [18] = species: Mus musculus; test: In vitro effect on CF1 male mouse on HMGCoA reductase
# Mus musculus [19] = test: Effect on mg of lipid from CF1 male mice after 16 days at a dose of 20 (mg/kg/day); summary of the method: as §1
# Rattus norvegicus [20] = test: Effect on neutral lipids Holtzman rats after 14 days administration
# Mus musculus [21] = test: In vitro effect on CF1 male mouse on Ac-CoA synthetase after 16 days at a dose of 10 (mg/kg)/day; details: in the assay text read “In vivo” for “In vitro”; summary of the method: as §4
# Rattus norvegicus [22] = test: Effect on low density Phospholipids Holtzman rats after 14 days administration; summary of the method: as §2
# Rattus norvegicus [23] = test: Effect on high density Triglycerides Holtzman rats after 14 days administration; summary of the method: as §2
# Rattus norvegicus [24] = test: Effect on Serum cholesterol levels on Holtzman rats at a dose of 30 (mg/kg)/day after 9 days; summary of the method: as §3
# Mus musculus [25] = test: Effect on phospholipids from CF1 male mice after 16 days at a dose of 40 (mg/kg/day)
# Summary of the method: (§7)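 Dosing was ip in CF₁ male mice (~25 g) for 16 days, with compound suspended in 1% carboxymethylcellulose. Liver was then taken and homogenised to 10% in 0.25 M sucrose with 0.001 M EDTA. Lipid was extracted from a 2 mL aliquot by the Folch and Bligh–Dyer methods and total mg of lipid was weighed. Cholesterol (Liebermann–Burchard), triglycerides (kit), neutral lipids and phospholipids were then measured; N = 6; reported as % of vehicle control.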
# Mus musculus [26] = test: Effect on neutral lipids from CF1 male mice after 16 days at a dose of 20 (mg/kg/day); summary of the method: as §7
# Mus musculus [27] = test: In vitro effect on CF1 male mouse on Ac-CoA synthetase after 16 days at a dose of 40 (mg/kg)/day; summary of the method: as §4
# Mus musculus [28] = test: Effect on Serum cholesterol levels on CF1 male mice at a dose of 12.5 (mg/kg)/day after 9 days; summary of the method: as §6
# Mus musculus [29] = test: Effect on triglycerides from CF1 male mice after 16 days at a dose of 40 (mg/kg/day); summary of the method: as §7
# Mus musculus [30] = species: Mus musculus; test: In vitro effect on CF1 male mouse on acyltransferase
# Mus musculus [31] = test: Effect on Serum cholesterol levels on CF1 male mice at a dose of 20 (mg/kg)/day after 9 days; summary of the method: as §6
# Mus musculus [32] = test: Effect on Serum cholesterol levels on CF1 male mice at a dose of 100 (mg/kg)/day after 16 days; summary of the method: as §6
# Mus musculus [33] = test: Effect on triglycerides from CF1 male mice after 16 days at a dose of 60 (mg/kg/day); summary of the method: as §7
smiles,measurement,setting,value
CC(=O)c1ccccc1N1C(=O)c2ccccc2C1=O,Control,Mus musculus [1],84%
same,Control,Rattus norvegicus [2],49%
same,Control,Mus musculus [3],62%
same,Control,Rattus norvegicus [4],75%
same,Control,Mus musculus [5],106%
same,Control,Mus musculus [6],41%
same,Control,Mus musculus [7],80%
same,Control,Rattus norvegicus [8],57%
same,Control,Rattus norvegicus [9],446%
same,Control,Rattus norvegicus [10],50%
same,Control,Rattus norvegicus [11],171%
same,Control,Mus musculus [12],48%
same,Control,Mus musculus [13],46%
same,Control,Mus musculus [14],85%
same,Control,Mus musculus [15],56%
same,Control,Mus musculus [16],53%
same,Control,Rattus norvegicus [17],359%
same,Control,Mus musculus [18],91%
same,Control,Mus musculus [19],85%
same,Control,Rattus norvegicus [20],55%
same,Control,Mus musculus [21],53%
same,Control,Rattus norvegicus [22],87%
same,Control,Rattus norvegicus [23],63%
same,Control,Rattus norvegicus [24],76%
same,Control,Mus musculus [25],143%
same,Control,Mus musculus [26],65%
same,Control,Mus musculus [27],59%
same,Control,Mus musculus [28],83%
same,Control,Mus musculus [29],91%
same,Control,Mus musculus [30],54%
same,Control,Mus musculus [31],89%
same,Control,Mus musculus [32],26%
same,Control,Mus musculus [33],100%
